Source: ChEMBL document CHEMBL3351281, “1,3,4-Oxadiazole-containing histone deacetylase inhibitors: anticancer activities in cancer cells” (J Med Chem, 2014)
Blank lines part the entries; values can stand above or below the compound they belong to. Calls of active or inactive are those of the source. The rule behind the calls is not given here.

Columns and labels:
[1] = target: T1, Protein deacetylase HDAC6 (Homo sapiens, UniProt Q9UBN7); test: Inhibition of human recombinant HDAC6 pre-incubated at room temperature for 15 min before substrate addition by fluorimetric assay
T1 sequence (Q9UBN7 whole entry): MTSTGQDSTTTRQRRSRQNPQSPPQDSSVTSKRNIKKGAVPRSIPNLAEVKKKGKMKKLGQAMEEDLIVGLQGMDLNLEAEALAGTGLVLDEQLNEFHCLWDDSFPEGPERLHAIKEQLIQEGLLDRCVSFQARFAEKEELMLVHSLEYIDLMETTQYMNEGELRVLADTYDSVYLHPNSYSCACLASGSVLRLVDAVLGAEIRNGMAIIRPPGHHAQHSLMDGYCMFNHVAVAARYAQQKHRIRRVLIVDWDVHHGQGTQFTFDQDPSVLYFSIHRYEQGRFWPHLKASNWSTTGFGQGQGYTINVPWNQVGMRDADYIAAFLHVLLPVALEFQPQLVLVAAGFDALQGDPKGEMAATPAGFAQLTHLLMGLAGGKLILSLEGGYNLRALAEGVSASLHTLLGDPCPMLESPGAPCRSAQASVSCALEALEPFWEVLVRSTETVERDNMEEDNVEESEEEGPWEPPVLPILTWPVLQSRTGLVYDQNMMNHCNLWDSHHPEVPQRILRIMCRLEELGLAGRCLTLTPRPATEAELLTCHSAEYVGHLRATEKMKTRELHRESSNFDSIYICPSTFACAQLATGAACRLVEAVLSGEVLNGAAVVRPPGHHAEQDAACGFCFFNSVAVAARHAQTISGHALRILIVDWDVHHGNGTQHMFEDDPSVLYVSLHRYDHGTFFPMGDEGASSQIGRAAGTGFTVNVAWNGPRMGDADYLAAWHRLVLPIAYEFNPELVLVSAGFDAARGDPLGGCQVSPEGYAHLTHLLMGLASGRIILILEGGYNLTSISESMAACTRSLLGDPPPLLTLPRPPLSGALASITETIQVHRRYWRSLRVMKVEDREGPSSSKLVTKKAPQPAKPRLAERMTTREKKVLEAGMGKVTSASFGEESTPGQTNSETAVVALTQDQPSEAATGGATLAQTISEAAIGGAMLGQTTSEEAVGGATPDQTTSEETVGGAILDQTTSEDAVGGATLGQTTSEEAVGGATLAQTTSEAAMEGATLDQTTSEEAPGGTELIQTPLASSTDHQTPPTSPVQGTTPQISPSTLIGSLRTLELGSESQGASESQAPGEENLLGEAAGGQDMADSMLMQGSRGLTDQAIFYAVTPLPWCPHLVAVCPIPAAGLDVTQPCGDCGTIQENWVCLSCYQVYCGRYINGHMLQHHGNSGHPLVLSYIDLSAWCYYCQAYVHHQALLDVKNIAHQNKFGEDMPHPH

[2] = target: Histone deacetylase 4 (Homo sapiens, UniProt P56524); test: Inhibition of human recombinant HDAC4 using non-histone trifluoroacetyl lysine substrate pre-incubated at room temperature for 15 mins before substrate addition by fluorimetric assay
[3] = system: U-937; test: Induction of cell cycle arrest in human U937 cells assessed as accumulation at S phase at 0.1 to 25 uM after 48 hrs by propidium iodide staining based FACS method; assay type: functional
Outline: (§1)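 U937 cells treated at 0.1, 1, 5, 10 and 25 μM for 24 and 48 h, with reference drugs at 5 μM as positive controls. Cell-cycle distribution measured, with accumulation in S phase scored.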

[4] = target: Histone deacetylase 1 (Homo sapiens, UniProt Q13547); test: Inhibition of human recombinant HDAC1 using histone H3 substrate pre-incubated at room temperature for 15 mins before substrate addition by fluorimetric assay
[5] = system: U-937; test: Induction of apoptosis in human U937 cells assessed as accumulation at pre-G1 phase after 48 hrs by propidium iodide staining based FACS method; assay type: functional, cell-based
Outline: (§2)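 U937 cells exposed to 0.1, 1, 5, 10 and 25 μM for 24 and 48 h. Reference drugs at 5 μM served as positive controls. Apoptosis taken as the percentage of cells in the pre-G1 peak.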

[6] = system: U-937; test: Induction of granulocytic differentiation in human U937 cells assessed as increase in CD11c expression at 5 uM after 48 hrs by FACS method; assay type: functional
Outline: (§3)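 Granulocytic differentiation in U937 cells at 0.1, 1, 5, 10 and 25 μM for 24 and 48 h, with reference drugs at 5 μM as positive controls. Read-out was the percentage of CD11c-positive, propidium iodide-negative cells.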

[7] = system: MDA-MB-468; test: Antiproliferative activity against human MDA-MB-468 cells after 48 hrs by MTT assay; assay type: functional, cell-based; settings: MDA-MB-468, 48 h
Outline: (§4)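 Solid tumour cells grown in RPMI with 10% fetal calf serum and penicillin. Exponentially growing cells seeded in sextuplicate in 96-well plates (3 × 10³ cells/well), treated 24 h later at 1 to 50 μM for 48 h. Viability read by MTT.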

[8] = system: SW-620; test: Antiproliferative activity against human SW620 cells after 48 hrs by MTT assay; assay type: functional, cell-based; settings: SW-620, 48 h; outline: as §4
[9] = system: HCC1937; test: Antiproliferative activity against human HCC1937 cells after 48 hrs by MTT assay; assay type: functional, cell-based; settings: HCC1937, 48 h; outline: as §4
[10] = system: A549; test: Antiproliferative activity against human A549 cells after 48 hrs by MTT assay; assay type: functional, cell-based; settings: A549, 48 h; outline: as §4
[11] = Antiproliferative activity against human KG1 cells after 48 hrs by Cell Titer GLo Assay; assay type: functional, cell-based; settings: KG-1, 48 h
Outline: (§5)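 AML cells grown in RPMI with 10% fetal calf serum, antibiotics, amphotericin-B, 10 mM HEPES and 2 mM glutamine, kept at 200 000 cells/mL. Exponentially growing cells seeded in duplicate in 6-well plates (2 × 10⁵ cells/well), treated 24 h later at 1 to 50 μM for 48 h. Viability by Cell Titer GLo.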

[12] = system: MOLM-13; test: Antiproliferative activity against human MOLM13 cells after 48 hrs by Cell Titer GLo Assay; assay type: functional, cell-based; settings: MOLM-13, 48 h; outline: as §5
[13] = Antiproliferative activity against human HCT116 cells after 48 hrs by MTT assay; assay type: functional, cell-based; settings: HCT-116, 48 h; outline: as §4
[14] = system: U-937; test: Induction of granulocytic differentiation in human U937 cells assessed as increase in CD11c expression after 48 hrs by FACS method; assay type: functional, cell-based; outline: as §3
[15] = Antiproliferative activity against human HL60 cells after 48 hrs by Cell Titer GLo Assay; assay type: functional, cell-based; settings: HL-60, 48 h; outline: as §5
[16] = system: M14; test: Antiproliferative activity against human M14 cells after 48 hrs by MTT assay; assay type: functional, cell-based; settings: M14, 48 h; outline: as §4
[17] = system: U-937; test: Induction of apoptosis in human U937 cells assessed as accumulation at pre-G1 phase at 25 uM after 48 hrs by propidium iodide staining based FACS method; assay type: functional; outline: as §2
[18] = Antiproliferative activity against human SANTO cells after 48 hrs by MTT assay; assay type: functional, cell-based; outline: as §4
[19] = system: U-937; test: Induction of apoptosis in human U937 cells assessed as accumulation at pre-G1 phase at 5 uM after 48 hrs by propidium iodide staining based FACS method; assay type: functional; outline: as §2
[20] = system: HEL; test: Antiproliferative activity against human HEL cells after 48 hrs by Cell Titer GLo Assay; assay type: functional, cell-based; outline: as §5
[21] = system: U-937; settings: Homo sapiens, at 2.5 µM
[22] = system: U2OS; test: Antiproliferative activity against human U2OS cells after 48 hrs by MTT assay; assay type: functional, cell-based; outline: as §4
[23] = Antiproliferative activity against human U937 cells after 48 hrs by Cell Titer GLo Assay; assay type: functional, cell-based; settings: U-937, 48 h; outline: as §5
[24] = system: U-937; test: Induction of cell cycle arrest in human U937 cells assessed as accumulation at S phase at 5 uM after 48 hrs by propidium iodide staining based FACS method; assay type: functional; outline: as §1
[25] = system: U-937; test: Induction of cell cycle arrest in human U937 cells assessed as accumulation at S phase at 1 uM after 48 hrs by propidium iodide staining based FACS method; assay type: functional; outline: as §1
[26] = cells; assay type: functional; settings: Homo sapiens, U-937, 24 h

Histone deacetylase 1, sequence (Q13547 whole entry): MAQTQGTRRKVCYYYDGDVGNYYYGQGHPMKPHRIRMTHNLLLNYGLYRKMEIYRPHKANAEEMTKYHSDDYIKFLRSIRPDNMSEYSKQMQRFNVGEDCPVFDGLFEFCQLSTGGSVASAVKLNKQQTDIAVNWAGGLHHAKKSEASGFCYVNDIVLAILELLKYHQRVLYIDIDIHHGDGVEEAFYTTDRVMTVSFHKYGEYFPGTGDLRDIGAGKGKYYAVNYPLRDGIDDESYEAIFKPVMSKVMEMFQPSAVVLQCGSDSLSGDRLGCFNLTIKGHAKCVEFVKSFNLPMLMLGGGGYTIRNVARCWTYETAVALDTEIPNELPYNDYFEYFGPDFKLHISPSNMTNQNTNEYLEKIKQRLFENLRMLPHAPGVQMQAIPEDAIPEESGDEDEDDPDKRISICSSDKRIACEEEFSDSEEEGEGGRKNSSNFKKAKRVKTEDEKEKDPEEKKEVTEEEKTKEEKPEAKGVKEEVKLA
Histone deacetylase 4, sequence (P56524 whole entry): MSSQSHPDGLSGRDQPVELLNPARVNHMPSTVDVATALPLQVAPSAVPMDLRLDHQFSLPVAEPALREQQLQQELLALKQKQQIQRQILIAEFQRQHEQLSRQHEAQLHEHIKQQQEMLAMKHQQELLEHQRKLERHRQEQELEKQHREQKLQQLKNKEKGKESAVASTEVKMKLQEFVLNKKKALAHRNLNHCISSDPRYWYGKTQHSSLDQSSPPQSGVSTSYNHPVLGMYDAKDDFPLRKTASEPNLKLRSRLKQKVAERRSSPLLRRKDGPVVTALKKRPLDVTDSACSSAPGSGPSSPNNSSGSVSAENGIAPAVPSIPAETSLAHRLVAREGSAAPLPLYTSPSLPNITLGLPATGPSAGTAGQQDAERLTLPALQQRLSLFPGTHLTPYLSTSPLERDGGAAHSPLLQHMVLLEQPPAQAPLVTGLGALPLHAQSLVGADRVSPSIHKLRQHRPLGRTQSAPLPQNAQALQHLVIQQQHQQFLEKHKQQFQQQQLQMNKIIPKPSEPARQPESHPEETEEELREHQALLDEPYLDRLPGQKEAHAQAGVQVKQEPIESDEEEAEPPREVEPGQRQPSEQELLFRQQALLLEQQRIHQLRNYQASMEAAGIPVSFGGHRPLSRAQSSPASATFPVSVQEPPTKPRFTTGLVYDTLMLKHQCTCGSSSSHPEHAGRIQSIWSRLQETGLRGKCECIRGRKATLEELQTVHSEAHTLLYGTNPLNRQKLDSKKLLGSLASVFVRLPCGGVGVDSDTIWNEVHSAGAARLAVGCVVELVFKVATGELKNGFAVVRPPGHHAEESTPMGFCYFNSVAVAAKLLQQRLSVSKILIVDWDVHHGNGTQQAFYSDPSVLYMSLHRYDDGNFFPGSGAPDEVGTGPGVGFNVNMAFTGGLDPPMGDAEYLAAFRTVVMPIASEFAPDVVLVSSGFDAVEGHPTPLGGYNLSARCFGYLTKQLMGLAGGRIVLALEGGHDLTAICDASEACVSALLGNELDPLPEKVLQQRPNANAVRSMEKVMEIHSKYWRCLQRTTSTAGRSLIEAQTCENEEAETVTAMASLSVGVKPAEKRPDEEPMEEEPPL

SMILES: Nc1ccccc1NC(=O)/C=C/c1ccc(-c2nnc(Cc3ccc4ccccc4c3)o2)cc1
IC50 [1]: > 20 µM | IC50 [2]: > 20 µM | IC50 [4]: 2.4 µM

SMILES: Nc1ccccc1NC(=O)c1ccc(CNC(=O)OCc2cccnc2)cc1 [ENTINOSTAT]
Activity [6]: 47%

SMILES: Nc1ccccc1NC(=O)/C=C/c1ccc(-c2nnc(Cc3cccc4ccccc34)o2)cc1
IC50 [1]: > 20 µM | IC50 [2]: > 20 µM | IC50 [4]: 1 µM | Activity [14]: Dose-dependent effect

SMILES: O=C(NO)c1ccc(-c2nnc(Cc3cccc4ccccc34)o2)cc1
IC50 [1]: 4.1 µM | IC50 [2]: > 20 µM | IC50 [4]: 9.9 µM

SMILES: Nc1ccccc1NC(=O)/C=C/c1ccc(Cc2nnc(Cc3cccc4ccccc34)o2)cc1
IC50 [1]: > 20 µM | IC50 [2]: > 20 µM | IC50 [4]: 4.1 µM

SMILES: Nc1ccccc1NC(=O)/C=C/c1ccc(-c2nnc(Cc3c[nH]c4ccccc34)o2)cc1
IC50 [1]: > 20 µM | IC50 [2]: > 20 µM | IC50 [4]: 1.5 µM

SMILES: O=C(CCCCCCC(=O)Nc1ccccc1)NO [VORINOSTAT]
Activity [24]: Active | Activity [19]: 48%

SMILES: Nc1ccccc1NC(=O)c1ccc(Cc2nnc(Cc3cccc4ccccc34)o2)cc1
IC50 [7]: 19.6 µM | IC50 [1]: 8.9 µM | IC50 [2]: > 20 µM | IC50 [8]: 6.7 µM | IC50 [9]: 29.8 µM | Activity [25]: Active | IC50 [10]: 23.6 µM | Activity [3]: Active | IC50 [4]: 0.2 µM | Activity [5]: Dose-dependent effect | IC50 [11]: 1.8 µM | IC50 [12]: 1.6 µM | Activity [6]: 45% | IC50 [13]: 24.7 µM | Activity [14]: Dose-dependent effect | IC50 [15]: 2.8 µM | IC50 [16]: 43.3 µM | IC50 [18]: 17.4 µM | inhibition at 2.5 µM [26]: 75% | IC50 [20]: 2 µM | IC50 [22]: 20.4 µM | IC50 [23]: 1.8 µM

SMILES: Nc1ccccc1NC(=O)c1ccc(-c2nnc(Cc3cccc4ccccc34)o2)cc1
IC50 [1]: 16.1 µM | IC50 [2]: > 20 µM | IC50 [4]: 0.3 µM | Activity [14]: Dose-dependent effect

Now from value to compound, other results behind:

IC50 [1]: 1.2 µM | IC50 [2]: 7.8 µM | IC50 [4]: 0.2 µM
SMILES: O=C(NO)c1ccc(Cc2nnc(Cc3cccc4ccccc34)o2)cc1
Activity [3]: Active | Activity [5]: Dose-dependent effect

IC50 [7]: 18.4 µM | IC50 [1]: 0.03 µM | IC50 [2]: > 20 µM | IC50 [8]: 5.1 µM | IC50 [9]: 33.6 µM | IC50 [10]: 29.5 µM | IC50 [4]: 0.2 µM | IC50 [12]: 2.2 µM | IC50 [22]: 50 µM
SMILES: O=C(/C=C/c1ccc(Cc2nnc(Cc3cccc4ccccc34)o2)cc1)NO
Activity [5]: Dose-dependent effect | IC50 [11]: 2.6 µM | IC50 [13]: 21.3 µM | Activity [14]: Dose-dependent effect | IC50 [15]: 6 µM | IC50 [16]: 45 µM | Activity [17]: 74% | IC50 [18]: 24 µM | Activity [19]: 58% | IC50 [20]: 4.1 µM | inhibition [21]: Active | IC50 [23]: 7.8 µM

IC50 [1]: 0.03 µM | IC50 [2]: 15.2 µM | IC50 [4]: 0.6 µM
SMILES: O=C(/C=C/c1ccc(-c2nnc(Cc3c[nH]c4ccccc34)o2)cc1)NO

IC50 [1]: 0.06 µM | IC50 [2]: > 20 µM | IC50 [4]: 0.8 µM
SMILES: O=C(/C=C/c1ccc(-c2nnc(Cc3cccc4ccccc34)o2)cc1)NO
